The text below walks through data of ChEMBL document CHEMBL4834403, “Design and Synthesis of Novel Epigenetic Inhibitors Targeting Histone Deacetylases, DNA Methyltransferase 1, and Lysine Methyltransferase G9a with In Vivo Efficacy in Multiple Myeloma” (J Med Chem, 2021).

For data set [1], the target named is DNA (cytosine-5)-methyltransferase 1 (Homo sapiens, UniProt P26358). The data set is described as follows: Inhibition of human DNMT1 enzyme using polydeoxy-inosine polydeoxy-cytosine DNA as substrate incubated for 15 mins in presence of SAM by TR-FRET assay.
Data set [2] addresses Histone deacetylase (Homo sapiens) (UniProt Q13547+O15379+Q9UBN7+Q92769+Q9UQL6+Q8WUI4+Q9BY41+Q96DB2+P56524+Q9UKV0+Q969S8). Put plainly: Inhibition of HDAC in human MM1.S cells assessed as increase in H3K9Ac at > 1 uM after 48 hrs by Western blot analysis. It counts as cell-based. The conditions noted are these: dose microM >1, time 48.0 hrs. Summed up:
(§1)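 MM1.S cells exposed 48 h across a concentration range. Global H3K9Ac and H3K9me2 read by Western blot; run in duplicate.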

Data set [3] concerns the target T1, Histone-lysine N-methyltransferase EHMT2 (Homo sapiens) (UniProt Q96KQ7).
T1 sequence (whole entry): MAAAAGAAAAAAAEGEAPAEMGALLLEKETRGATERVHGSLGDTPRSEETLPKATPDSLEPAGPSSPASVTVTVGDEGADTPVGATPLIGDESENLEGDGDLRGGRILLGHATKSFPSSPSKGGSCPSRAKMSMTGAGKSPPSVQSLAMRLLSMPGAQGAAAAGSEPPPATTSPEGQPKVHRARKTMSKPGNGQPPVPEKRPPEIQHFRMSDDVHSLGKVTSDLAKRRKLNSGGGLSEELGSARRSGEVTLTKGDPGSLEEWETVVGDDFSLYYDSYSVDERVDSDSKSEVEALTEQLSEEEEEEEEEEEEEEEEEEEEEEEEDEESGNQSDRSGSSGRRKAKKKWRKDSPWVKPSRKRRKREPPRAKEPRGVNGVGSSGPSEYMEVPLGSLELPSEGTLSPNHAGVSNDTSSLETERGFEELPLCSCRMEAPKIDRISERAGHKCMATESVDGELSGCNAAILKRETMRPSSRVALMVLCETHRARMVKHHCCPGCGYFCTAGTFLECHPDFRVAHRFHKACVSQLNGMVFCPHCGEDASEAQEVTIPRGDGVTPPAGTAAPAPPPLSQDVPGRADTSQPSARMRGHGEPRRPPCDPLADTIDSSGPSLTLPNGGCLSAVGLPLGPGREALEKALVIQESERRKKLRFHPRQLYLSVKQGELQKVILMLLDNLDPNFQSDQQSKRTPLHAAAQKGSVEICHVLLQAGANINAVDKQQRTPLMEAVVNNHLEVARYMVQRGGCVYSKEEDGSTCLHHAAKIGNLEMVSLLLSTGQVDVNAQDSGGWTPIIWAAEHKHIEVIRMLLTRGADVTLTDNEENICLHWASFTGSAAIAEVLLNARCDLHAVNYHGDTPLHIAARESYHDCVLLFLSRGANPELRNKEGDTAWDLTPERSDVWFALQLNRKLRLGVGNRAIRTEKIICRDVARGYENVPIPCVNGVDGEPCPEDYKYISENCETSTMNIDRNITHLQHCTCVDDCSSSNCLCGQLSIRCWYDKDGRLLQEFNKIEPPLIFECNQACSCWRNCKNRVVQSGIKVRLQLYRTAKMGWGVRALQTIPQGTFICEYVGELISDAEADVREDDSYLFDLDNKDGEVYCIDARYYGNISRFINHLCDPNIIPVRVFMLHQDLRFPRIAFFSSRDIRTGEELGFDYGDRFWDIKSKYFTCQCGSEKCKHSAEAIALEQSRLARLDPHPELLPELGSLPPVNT
Put plainly: Inhibition of G9A in human MM1.S cells assessed as decrease in H3K9Me2 levels up to 1000 nM after 48 hrs by Western blot analysis. It counts as cell-based. Conditions: dose nM <=1000, time 48.0 hrs. Summed up:
as §1

For a further data set, the system named is MM1.S. The data set is described as follows: Induction of DNA hypomethylation in human MM1.S cells assessed as CPG hypomethylation at position 4 at 10 nM measured after 5 days relative to control. Conditions: time 5.0 day. Type of data set: cell-based. Summed up:
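MM1.S cells dosed every day for 5 days at 2 μM or 10 nM. DNA methylation at CpGs of the POU4F2 promoter read by pyrosequencing; run in duplicate.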

The next data set addresses CYP2C9 (Homo sapiens, UniProt P11712). The data set is described as follows: Inhibition of CYP2C9 in human liver microsomes at 10 uM incubated for 10 mins in presence of NADPH by LC-MS/MS analysis relative to control. Type of data set: ADME.
The target in another data set is CYP2D6 (Homo sapiens, UniProt P10635). Put plainly: Inhibition of CYP2D6 in human liver microsomes at 10 uM incubated for 10 mins in presence of NADPH by LC-MS/MS analysis relative to control. It counts as ADME.
The next data set concerns the target CYP3A4 (Homo sapiens, UniProt P08684). Put plainly: Inhibition of CYP3A4 in human liver microsomes at 10 uM incubated for 10 mins in presence of NADPH by LC-MS/MS analysis relative to control. Type of data set: ADME.
Data set [4] can be described thus: Stability of the compound in human pooled hepatocytes assessed as parent compound remaining incubated for 60 mins. Conditions: read-out: Stabilty. Type of data set: ADME, cell-based, Hepatocyte.
Data set [5] can be described thus: Intrinsic clearance in human pooled hepatocytes. Type of data set: ADME, cell-based, Hepatocyte. Conditions: read-out: CLH.
Data set [6] is described as follows: Stability of the compound in mouse pooled hepatocytes assessed as parent compound remaining incubated for 60 mins. It counts as ADME, cell-based, Hepatocyte. Conditions: read-out: Stabilty.
Data set [7] can be described thus: Intrinsic clearance in mouse pooled hepatocytes. Type of data set: ADME, cell-based, Hepatocyte. The conditions noted are these: read-out: CLH.
Data set [8] is described as follows: AUC (0 to 24 hrs) in BALB/c RAG2-/- gammaC-/- mouse at 10 mg/kg, ip measured up to 24 hrs by UPLC-triple quadrupole MS analysis. Type of data set: ADME, organism-based. Also on record: route intraperitoneal, dose 10 mg/kg, time <=24. The conditions noted are these: in vivo.
Data set [9] in a line: Apparent oral clearance in BALB/c RAG2-/- gammaC-/- mouse at 10 mg/kg, ip measured up to 24 hrs by UPLC-triple quadrupole MS analysis. The conditions noted are these: in vivo. Type of data set: ADME, organism-based.
Data set [10] is described as follows: Apparent volume of distribution during terminal phase in BALB/c RAG2-/- gammaC-/- mouse at 10 mg/kg, ip measured up to 24 hrs by UPLC-triple quadrupole MS analysis. It counts as ADME, organism-based. Conditions: in vivo, read-out: Vz/F.
Data set [11] in a line: AUC (0 to 24 hrs) in BALB/c RAG2-/- gammaC-/- mouse at 10 mg/kg, ip using 80% saline 10% Tween20 and 10% DMSO formulation measured up to 24 hrs by UPLC-triple quadrupole MS analysis. Also on record: route intraperitoneal, dose 10 mg/kg, time <=24. It counts as ADME, organism-based. Conditions: in vivo.
The nature of data set [12]: Toxicity in BALB/c RAG2-/- gammaC-/- mouse xenografted with human MM1.S cells assessed as effect on body weight at 10 mg/kg, ip administered for 5 consecutive days followed by 2 days rest and measured after 35 days. It counts as organism-based. Conditions: in vivo, 840 h, time 35 day.

Activity calls are given as the source filed them. No cut-off for these calls is given here.

Chain of CYP3A4 (P08684 whole entry): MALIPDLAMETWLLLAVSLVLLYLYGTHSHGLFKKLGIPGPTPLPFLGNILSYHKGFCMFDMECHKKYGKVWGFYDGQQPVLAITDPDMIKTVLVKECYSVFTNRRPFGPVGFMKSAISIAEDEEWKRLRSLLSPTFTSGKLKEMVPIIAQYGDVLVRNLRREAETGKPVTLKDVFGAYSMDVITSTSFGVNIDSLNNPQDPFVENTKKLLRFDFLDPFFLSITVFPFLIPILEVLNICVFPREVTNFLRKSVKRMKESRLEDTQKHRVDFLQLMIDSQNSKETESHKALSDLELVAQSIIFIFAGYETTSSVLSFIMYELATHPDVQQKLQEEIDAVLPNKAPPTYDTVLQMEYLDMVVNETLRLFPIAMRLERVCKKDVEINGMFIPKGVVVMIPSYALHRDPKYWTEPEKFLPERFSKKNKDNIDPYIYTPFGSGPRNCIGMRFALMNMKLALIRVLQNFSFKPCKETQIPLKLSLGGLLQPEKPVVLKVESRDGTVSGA
Chain of DNA (cytosine-5)-methyltransferase 1 (P26358 whole entry): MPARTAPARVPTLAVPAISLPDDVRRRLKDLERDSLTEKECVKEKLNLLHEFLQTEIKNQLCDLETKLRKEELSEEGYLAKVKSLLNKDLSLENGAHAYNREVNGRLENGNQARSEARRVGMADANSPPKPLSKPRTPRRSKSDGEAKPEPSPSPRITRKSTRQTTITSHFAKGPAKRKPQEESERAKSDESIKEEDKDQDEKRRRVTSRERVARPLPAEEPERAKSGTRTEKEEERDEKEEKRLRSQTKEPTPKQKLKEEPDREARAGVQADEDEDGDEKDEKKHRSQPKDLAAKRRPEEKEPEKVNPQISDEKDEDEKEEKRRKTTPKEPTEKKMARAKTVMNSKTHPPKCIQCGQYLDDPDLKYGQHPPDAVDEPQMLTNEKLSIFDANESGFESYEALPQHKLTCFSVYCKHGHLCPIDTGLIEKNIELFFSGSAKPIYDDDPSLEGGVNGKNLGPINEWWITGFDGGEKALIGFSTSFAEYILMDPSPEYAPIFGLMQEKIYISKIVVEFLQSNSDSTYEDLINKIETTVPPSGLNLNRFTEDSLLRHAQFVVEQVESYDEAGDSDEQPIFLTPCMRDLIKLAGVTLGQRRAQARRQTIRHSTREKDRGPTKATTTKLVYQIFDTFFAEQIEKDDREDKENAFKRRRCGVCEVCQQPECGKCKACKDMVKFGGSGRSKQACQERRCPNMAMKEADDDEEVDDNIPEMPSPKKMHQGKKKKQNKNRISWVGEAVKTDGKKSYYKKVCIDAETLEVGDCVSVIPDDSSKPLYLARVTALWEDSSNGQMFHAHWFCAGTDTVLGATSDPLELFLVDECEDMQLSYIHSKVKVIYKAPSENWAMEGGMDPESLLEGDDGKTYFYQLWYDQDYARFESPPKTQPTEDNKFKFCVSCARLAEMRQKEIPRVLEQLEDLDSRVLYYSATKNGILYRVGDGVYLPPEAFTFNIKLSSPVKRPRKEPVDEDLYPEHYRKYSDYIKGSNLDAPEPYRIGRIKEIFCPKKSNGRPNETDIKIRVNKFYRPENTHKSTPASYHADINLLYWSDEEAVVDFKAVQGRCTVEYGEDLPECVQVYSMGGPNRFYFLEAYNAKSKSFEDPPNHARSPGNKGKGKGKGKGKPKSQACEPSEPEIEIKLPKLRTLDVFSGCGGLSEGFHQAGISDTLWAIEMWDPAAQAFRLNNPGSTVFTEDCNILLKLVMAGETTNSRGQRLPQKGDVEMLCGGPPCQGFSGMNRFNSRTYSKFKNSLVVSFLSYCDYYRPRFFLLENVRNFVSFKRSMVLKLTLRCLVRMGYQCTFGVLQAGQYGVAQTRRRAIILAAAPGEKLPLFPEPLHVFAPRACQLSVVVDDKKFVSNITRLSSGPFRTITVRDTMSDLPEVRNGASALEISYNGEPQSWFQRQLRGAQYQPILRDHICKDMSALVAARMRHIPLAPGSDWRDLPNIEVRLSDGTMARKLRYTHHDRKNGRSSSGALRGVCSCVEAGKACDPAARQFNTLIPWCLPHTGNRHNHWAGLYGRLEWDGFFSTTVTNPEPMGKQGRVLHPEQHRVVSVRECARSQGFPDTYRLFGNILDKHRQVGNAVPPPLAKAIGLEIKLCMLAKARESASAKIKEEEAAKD
Chain of CYP2C9 (P11712 whole entry): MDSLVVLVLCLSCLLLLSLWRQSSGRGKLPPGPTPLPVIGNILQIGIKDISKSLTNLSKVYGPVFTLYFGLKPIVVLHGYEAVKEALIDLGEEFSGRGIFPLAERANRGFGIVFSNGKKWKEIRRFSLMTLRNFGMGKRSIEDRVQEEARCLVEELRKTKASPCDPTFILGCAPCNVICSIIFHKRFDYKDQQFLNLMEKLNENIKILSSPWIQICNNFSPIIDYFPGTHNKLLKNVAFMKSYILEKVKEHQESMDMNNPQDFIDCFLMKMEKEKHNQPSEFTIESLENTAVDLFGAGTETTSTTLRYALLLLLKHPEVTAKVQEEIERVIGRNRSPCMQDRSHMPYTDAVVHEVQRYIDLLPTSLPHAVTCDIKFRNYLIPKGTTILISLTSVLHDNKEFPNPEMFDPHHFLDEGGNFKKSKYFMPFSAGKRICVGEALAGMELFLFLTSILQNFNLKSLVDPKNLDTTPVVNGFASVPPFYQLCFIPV
Chain of CYP2D6 (P10635 whole entry): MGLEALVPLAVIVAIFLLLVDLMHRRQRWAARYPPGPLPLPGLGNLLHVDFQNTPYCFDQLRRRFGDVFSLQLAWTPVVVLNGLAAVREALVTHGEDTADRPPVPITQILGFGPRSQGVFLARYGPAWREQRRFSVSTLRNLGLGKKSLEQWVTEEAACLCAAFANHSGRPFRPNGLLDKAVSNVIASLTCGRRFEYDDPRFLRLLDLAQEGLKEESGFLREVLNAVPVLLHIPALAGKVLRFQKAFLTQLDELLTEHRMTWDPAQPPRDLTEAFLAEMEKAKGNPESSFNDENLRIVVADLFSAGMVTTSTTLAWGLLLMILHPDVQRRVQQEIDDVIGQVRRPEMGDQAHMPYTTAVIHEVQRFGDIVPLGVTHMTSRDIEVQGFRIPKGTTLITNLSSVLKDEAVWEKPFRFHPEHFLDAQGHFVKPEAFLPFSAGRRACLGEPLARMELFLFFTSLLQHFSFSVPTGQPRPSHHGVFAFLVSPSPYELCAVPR

Regarding `COc1cc2c(NCC3CCN(c4ncc(C(=O)NO)cn4)CC3)cc(-c3ccc(C)o3)nc2cc1OCCCN1CCCC1`, the IC50 in data set [1] came to 1160 nM. Moreover, the inhibition result in [2] is “Active”.
Consider `COc1cc2nc(-c3ccc(C)o3)cc(NCC3CCN(c4ncc(C(=O)NO)cn4)CC3)c2cc1OC`, for which the inhibition result in data set [3] was “inactive”. Moreover, the figures for the Activity (with MM1.S; in data set [12]) were 10% and “Non-Toxic”, respectively. The inhibition at 10 min, 10 µM at CYP2C9 was 0%; on CYP2D6, 10.8%; at CYP3A4, 50.8%. In addition, the remaining at 1 h in [4] was 50.8%; in [6], 14.3%. In addition, the CLint scaled turned out to be 54.2 mL/min/kg in data set [5] and 411 mL/min/kg in data set [7]. For the same molecule, the AUC(0-t) was determined as 0.591 µM·h in [8] and 0.916 µM·h in data set [11]. The CL/F in [9] is 13.3 mL/min. Besides, in [10], the Vd/F was 4.6 L.
